Assay outcomes (PubChem BioAssay)
miR-122 sensor = miR-122 Renilla sensor signal increase in Huh7, primary screen, miR-122 inhibitor project, cell-based, single point, plate reader; Huh7 miR-122 Renilla luciferase sensor, 48 h; neutral wells = 0, positive control = 100; activation (reporter increase), % at 12.5 µM; 340,000 compounds, 0.3% hits; AID 602342, 2012;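 active = mean replicate activation score at least 90 and every replicate individually at or above 90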;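 note: higher luciferase means less miR-122 activity so hits act as miR-122 inhibitors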
dFosB activator = activators of delta FosB homodimer, primary screen, biochemical, fluorescence polarization, TAMRA-CDK5 oligo, single point; Protein FosB (Mus musculus), P13346; purified delta FosB; percent of positive-control signal above neutral wells; activation, % at 25 µM; 340,000 compounds, 0.99% hits; AID 493131, 2011;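 active = mean activation above about 17%, with every replicate also reaching it, limit read from the data, passing the limit was not always enough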
Target sequence (P13346 whole entry, looked up): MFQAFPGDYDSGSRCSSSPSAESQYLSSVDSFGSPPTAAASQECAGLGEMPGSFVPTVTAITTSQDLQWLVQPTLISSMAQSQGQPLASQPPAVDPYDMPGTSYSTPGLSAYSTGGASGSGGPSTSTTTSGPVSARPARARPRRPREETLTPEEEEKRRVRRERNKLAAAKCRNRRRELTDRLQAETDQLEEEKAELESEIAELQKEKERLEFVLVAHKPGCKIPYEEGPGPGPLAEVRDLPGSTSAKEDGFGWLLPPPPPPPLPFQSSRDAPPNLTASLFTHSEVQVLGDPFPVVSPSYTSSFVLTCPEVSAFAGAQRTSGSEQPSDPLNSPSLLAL
GSIS activator = GLuc luminescence reporter in INS-1E cells, primary screen for activators of glucose-dependent secretion of insulin | INS-1E GLuc reporter insulin secretion, 2-3 h | 370,000 compounds, 0.61% hits | activation, % at 16.6 µM;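 active = lowest replicate activation of at least 40%, so every replicate reaches that level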;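 note: 0% = median of neutral control wells and 100% = median of IBMX positive control wells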
Rtt109 Vps75 = inhibitors of C. albicans Rtt109/Vps75 HAT, primary screen, biochemical, ThioGlo CoA-SH fluorescence, plate reader; Histone acetyltransferase RTT109 (Candida albicans (strain SC5314 / ATCC MYA-2876)), …; 330,000 compounds, 0.16% hits; purified Rtt109/Vps75, 4 h; inhibition, % at 34.9 µM;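 active = inhibition of at least 50% in every replicate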
Cneo AK release = Cryptococcus neoformans cell lysis inducers, primary screen, AK release luminescence, single concentration; 360,000 compounds, 0.2% hits; C. neoformans lysis, adenylate kinase release luminescence, 4 h; normalised: neutral wells 0, clomiphene wells 100; lysis activity, % at 15 µM;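 active = mean lysis activity across replicates of at least 80%, whatever share of replicates individually reach that level; inactive = mean lysis activity below 80%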
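Material – Cryptococcus neoformans yeast cells · Quantity – 5 × 10^6 yeast cells/mL · Buffer or medium – YPD medium · Compound – single dose · Timing – 4 h static compound exposure, 37 °C, read 1 h post-reagent · Signal – adenylate kinase release luminescence · Read-out basis – lysis from increased AK signal · Benchmarks – Clomiphene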
HIV Env fusion = inhibitors of HIV-1 Env-driven cell-cell fusion, primary screen, HeLa-JRFL effector, CEM21 target cells, luciferase; inhibition, % at 12.3 µM; 360,000 compounds, 1.1% hits; AID 651610, 2012;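 active = mean replicate inhibition score of at least 50 and every replicate individually at or above 50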;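 note: 0% = plate neutral controls and 100% = maraviroc near 300 nM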
* hit, by the source's call; ? = inconclusive; nt = not tested or not shown; ! = not confirmed by another sample; [ ] = another dose, or the depositor's remark. This is a sample that favours compounds with a hit; in the whole collection about 2.4% have one here.

SMILES	miR-122 sensor	dFosB activator	GSIS activator	Rtt109 Vps75	Cneo AK release	HIV Env fusion
C/C=C/c1ccccc1[C@@H]1[C@@H](C#N)N(C(=O)CN2CCOCC2)[C@@H]1CO	nt	nt	11	nt	nt	nt
COc1ccc(/C=C/C2=NNC(=O)CC2)cc1	nt	-3	0	2	nt	60*
CCc1nc(N2CCCCC2)c2oc3ccccc3c2n1	14	-8	nt	11	nt	69*
Cc1ccc(OCCN2CCN(c3ncnc4sc(C)c(C)c34)CC2)cc1	-33	-7	nt	7	-3	85*
C=CCNC(=S)N/N=C/c1ccc(-c2cc(Cl)ccc2Cl)o1	nt	-9	124*	-6	-3	nt
Cc1nc(NN)nc(NCc2ccccc2)n1	-2	-4	1	-4	1	-2
O=C(NCc1cccs1)c1nc2c(nnn2Cc2ccccc2Cl)c(=O)[nH]1	-11	-7	nt	-17	2	111*
O=C(O)COc1ccc2c3c(c(=O)oc2c1)CCC3	-5	-10	131*	2	-2	nt
CC(C)NC(=O)N(C)C[C@@H]1Oc2ccc(NS(=O)(=O)c3cccs3)cc2C(=O)N([C@@H](C)CO)C[C@H]1C	1[16.7 µM]	nt	25	nt	nt	23[16.7 µM]
Cc1ccc(C(=O)Nc2cccc(S(=O)(=O)N(C)c3ccccc3)c2)o1	0	-6	-25	10	2	7
COc1ccc(N2C(=O)CC(Sc3nc(C)cc(C)c3C#N)C2=O)cc1 (configuration not stated)	nt	-4	63*	3	-1	-25
O=C1N[C@@H](Cc2ccccc2)COCc2cn(nn2)CC[C@H]1Cc1ccc(Cl)cc1	nt	nt	-13	nt	nt	nt
CCCCNCC1CCCO1 (configuration not stated)	nt	-1	41*	0	1	1
C[C@@H]1CN([C@@H](C)CO)C(=O)c2cc(C#Cc3ccccc3F)cnc2O[C@H]1CN(C)C(=O)c1ccc2c(c1)OCO2	-8[16.7 µM]	nt	-37	nt	1	8[16.7 µM]
CC(O)c1nc2ccccc2n1C1CCCCC1 (configuration not stated)	-6	1	63*	nt	1	nt
Cc1cccc(NC(=O)CSc2nc(N)c(NC(=O)c3ccccc3F)c(=O)[nH]2)c1	-3	?	-2	-2	-5	nt
COc1ccccc1CNc1nc(NC(C)C)nc2cc(-c3ccccc3)sc12	71	nt	-8	nt	-9	-13
O=C(C[C@H]1CC[C@H]2[C@@H](COC[C@@H](O)CN2C(=O)c2ccccc2F)O1)N1CCCCC1	-1[16.7 µM]	nt	23	nt	-5	nt
COc1cccc(/C=C/C(=O)NCc2cn3cc(Cl)ccc3n2)c1	nt	17*	-6	23	0	3
CCCNC(=O)C[C@@H]1CC[C@H]2[C@@H](COc3ccc(NS(=O)(=O)c4ccccc4C)cc3C(=O)N2C)O1	-25[16.7 µM]	nt	12	nt	-3	-2[16.7 µM]
CC(=O)N1CC2(C1)[C@H](c1ccc(-c3cccc(F)c3)cc1)[C@H](CO)N2CC1CCOCC1	nt	nt	-21	nt	nt	nt
S=c1nc[nH]c2c1[nH]c1ccc(Cl)cc12	nt	-1	nt	-6	nt	69*
O=C(Nc1ccc2c(c1)OCO2)N1C[C@@H]2N[C@H](C1)C2c1ccc(C=Cc2ccccc2)cc1 (some centres not stated)	nt	nt	89*!	nt	nt	nt
Cc1ccc(NC(=O)c2cc3c(s2)CCCC3)cc1S(=O)(=O)Nc1ccccc1Cl	89	-7	-28	-4	1	48
O=C([C@H]1[C@H](CO)[C@H]2Cn3c(cccc3=O)[C@@H]1N2Cc1cccc(Cl)c1)N1CCOCC1	nt	nt	19	nt	90*	17[16.7 µM]
SMILES	miR-122 sensor	dFosB activator	GSIS activator	Rtt109 Vps75	Cneo AK release	HIV Env fusion
Cc1cc(OCCOCCNCc2ccccc2)ccc1C(C)C	0	6	-28	0	0	93*
COc1ccc(NS(=O)(=O)c2cc(NC(=O)c3sccc3C)ccc2N2CCOCC2)cc1	188*	6	11	0	-6	-8
CC(C)C#Cc1cnc2c(c1)C(=O)N([C@@H](C)CO)C[C@H](C)[C@H](CN(C)C(=O)Cc1ccncc1)O2	-9[16.7 µM]	nt	14	nt	0	-14[16.7 µM]
COc1cc(/C=C2\SC(=S)N(c3cccnc3)C2=O)ccc1O	nt	4	-3	0	nt	15
COC(=O)c1nn(-c2ccccc2)c(=O)cc1Oc1ccc(Cl)cc1	-15	3	nt	-4	-1	122*
CCn1c(=S)[nH]c2cc(Cl)ccc21	nt	4	nt	-1	nt	42
O=C(C[C@@H]1C=C[C@H](NC(=O)c2cccnc2)[C@H](CO)O1)NCCN1CCCCC1	nt	nt	1	nt	nt	nt
C[C@H]1CN([C@@H](C)CO)C(=O)Cc2cc(NS(C)(=O)=O)ccc2O[C@@H]1CN(C)Cc1ccc(Cl)c(Cl)c1	36[16.7 µM]	11	-8	25	112*!	nt
COC(=O)C1=C(C)N(Cc2ccc(C(F)(F)F)cc2)C(=NCc2ccccc2)NC1c1cccc(F)c1 (configuration not stated)	nt	nt	671*	nt	nt	?
C[C@H](CO)N1C[C@H](C)[C@H](CN(C)Cc2ccncc2)Oc2ccc(NC(=O)CCC(F)(F)F)cc2C1=O	5[16.7 µM]	nt	12	nt	149*	30[16.7 µM]
COCC(=O)Nc1ccc2c(c1)C(=O)N(C)C[C@@H](OC)[C@@H](C)CN(CCC(F)(F)F)[C@H](C)CO2	5[16.7 µM]	nt	-2	nt	-1	-21[16.7 µM]
CCOC(=O)C1CCCN(C(=O)c2cc3c(C)nc4ccccc4c3o2)C1 (configuration not stated)	-2	-24	15	-1	-1	56*
C[C@@H]1CN([C@H](C)CO)S(=O)(=O)c2ccc(C#CC3CCCCC3)cc2O[C@@H]1CN(C)C	-28[16.7 µM]	nt	-3	nt	11	3[16.7 µM]
COc1ccccc1-c1ccc2c(c1)C(C)(Cc1ccc(Cl)c(Cl)c1)C(=O)N2 (configuration not stated)	-6	nt	25	nt	-7	100*
